Assay results from ChEMBL document CHEMBL1131499, “Molecular features associated with polyamine modulation of NMDA receptors” (J Med Chem, 1998).

How the values were obtained:
[1] = Dissociation constant (pK2)
[2] = Dissociation constant (pK1)
[3] = Partition coefficient (logP)
[4] = target: Glutamate NMDA receptor (Rattus norvegicus) (UniProt P35439+Q00959+Q00960+Q00961+Q62645+Q8VHN2+Q9R1M7); assay: Enhanced binding of [3H]MK-801 to N-methyl-D-aspartate glutamate receptor in presence of spermine; assay type: protein-complex assay
Summary of the method: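 Forebrain membranes (minus cerebellum and brainstem) from adult male Sprague–Dawley rats, prepared by buffy-coat centrifugation in 5 mM HEPES/4.5 mM Tris pH 7.6 with EDTA washes, then stored frozen. About 50 μg protein incubated with [³H]MK-801 (final 4–4.5 nM) plus spermine, without added glutamate or glycine, for 2 h at room temperature. Filtered on polyethylenimine-soaked glass fiber filters. Nonspecific binding defined with 100 μM PCP; counted by scintillation.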

SMILES	pKa [1]	pKa [2]	ΔpK [3]	Sp Max [4] [%]
OCCNC1CCN(Cc2ccccc2)CC1	6.67	9.24	2.57	
NC1CCNCC1	8.1	10.6	2.53	12
CN1CC2CC1C[C@@H](N)C2 (stereo not given in full)				8
NC1CCN(Cc2ccccc2)CC1	7.05	9.79	2.74	
CC1(C)CC(NCCO)CC(C)(C)N1	7.42	10.5	3.1	
CNCC(C)CNC	8.29	10.6	2.26	11
CN(C)CCCN(C)C	7.77	9.81		22
NCC(O)CN	8.14		1.54	35
CC(C)(CN)CN	7.81	10.2	2.37	5
CN(C)C1CCNCC1	7.71	10.7	2.95	44
CNC1CCN(C)CC1	7.34	10.1	2.75	2
CNCCCN	8.66	10.7	2.01	15
C1CCN(CCCN2CCCCC2)CC1	8.33	10.4	2.06	
NCCCN	8.69	10.6	1.86	22
CNCCCNC	8.68	10.7	2.02	16
CN(C)CC(C)(C)CN	7.13	10.3	3.15	
NCC(=O)CN	6.89	8.32	1.43	72
C=CCN(CC=C)CCCN(CC=C)CC=C	6.96	8.8	1.84	
C1CCN(C2CCNCC2)CC1 [[1,4']Bipiperidinyl]	7.97	10.7	2.76	
NCCCNCCO	8.19	10.3	2.09	16
CC1(C)CC(N)CC(C)(C)N1	7.9	10.6	2.73	
CN1CC2CC1C[C@H](N)C2 (stereo not given in full)				13
CN(C)C1CC(C)(C)NC(C)(C)C1	7.67	10.6	2.89	
